This note sets out measurements from ChEMBL document CHEMBL1156693, “Novel N-(phosphonomethyl) glycine derivatives: Design, characterization and biological activity” (Eur J Med Chem, 2008).

Holding throughout (format): functional
Conditions in all cases: route intraperitoneal

In assay [1] the test system is Mus musculus. Nature of the assay: Clastogenic effect on C57BL mouse assessed as number of metaphase chromosomal centromere/centromeric fusion in bone marrow cells at 3.5 mg/kg, ip after 24 hrs. In outline:
(§1)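 Inbred male and female C57Bl mice (20.0 ± 1.5 g), groups of 3 males + 3 females, 5 controls given 0.9% NaCl. Single i.p. dose. Colchicine 40 mg/kg i.p. 1 h before femoral bone marrow harvest. Cells in 0.075 M KCl for 20 min at 37 °C, fixed in methanol–acetic acid (3:1), stained with 5% Giemsa. At least 50 metaphases scored per animal for breaks, fragments, centromere/centromeric and telomere/telomeric fusions. Mitotic index from 1500 cells per animal. Group mean ± SE.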

For assay [2], the system named is Mus musculus. Put plainly: Clastogenic effect on C57BL mouse assessed as bone marrow cells with abberation at 3.5 mg/kg, ip after 24 hrs. The essentials: as §1
The test system of assay [3] is Mus musculus. Nature of the assay: Clastogenic effect on C57BL mouse assessed as number of metaphase chromosomal breaks in bone marrow cells at 3.5 mg/kg, ip after 24 hrs. The essentials:
as §1

In assay [4] the test system is Mus musculus. Put plainly: Clastogenic effect on C57BL mouse assessed as mitotic index in bone marrow cells at 3.5 mg/kg, ip after 24 hrs. The essentials: as §1
Assay [5] relates to Mus musculus. Nature of the assay: Clastogenic effect on C57BL mouse assessed as number of metaphase chromosome telomere/telomeric fusion in bone marrow cells at 3.5 mg/kg, ip after 24 hrs. The essentials:
as §1

For assay [6], the system named is Mus musculus. Put plainly: Clastogenic effect on C57BL mouse assessed as number of metaphase chromosomal fragments in bone marrow cells at 3.5 mg/kg, ip after 24 hrs. In outline:
as §1

For `CO[C@@]12[C@H](COC(N)=O)C3=C(C(=O)C(C)=C(N)C3=O)N1C[C@@H]1N[C@@H]12` [MITOMYCIN], the Activity in the assay on Mus musculus [1] is 11; with Mus musculus [2], 46.67%; in the assay with Mus musculus [3] it was 10; in the assay with Mus musculus [4], 5.49%; in the assay on Mus musculus [5], 0; in the assay with Mus musculus [6], 13.
